Values after ≈ are worked out from the molar mass of the structure shown.
Key:
[1] = test system: L cells; assay: Concentration that inhibited the growth of Mouse L cells; type: functional; settings: L929, read-out: ED50 (the source's name)
Summary of the method: (§1)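 Cloned Detroit 98 cells (human sternal marrow, ATCC CCL 18.1 derivative) or cloned mouse L cells (C3H/AN connective tissue) were grown as monolayers in modified Eagle's medium at 36 °C in a humidified CO2 incubator. Cells were exposed for 70-76 h, and control cultures reached at least two doublings. Total counts were made by electronic counter on replicate cultures. ED50 is the molar concentration giving 50% of control growth, read from a plot.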

[2] = species on record: Gallus gallus; assay: In vitro minimum inhibitory concentration for Eimeria tenella in embryonic chick liver cells; Toxic; type: functional
Summary of the method: (§2)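 E. tenella (Weybridge strain) was grown in cultured embryonic chick liver cells. The minimum inhibitory concentration against parasite growth was determined, and toxicity to the host cells was recorded alongside it.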

[3] = test system: Eimeria tenella; assay: Anti-coccidial activity which cleared number of chicks from parasite; type: functional
Summary of the method: (§3)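 Week-old chicks were given a simultaneous infection of Eimeria tenella (Weybridge strain) and E. acervulina (Ongar strain). Compound was mixed into the diet at the stated ppm level. Activity against E. acervulina was judged from oocyst production at day 5. Treated-group weight gain was compared with controls.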

[4] = test system: Detroit 98; assay: Concentration that inhibited the growth of cultured human detroit 98 cells; type: functional; settings: read-out: ED50 (the source's name); summary of the method: as §1
[5] = test system: Eimeria tenella; assay: In vitro minimum inhibitory concentration for Eimeria tenella in embryonic chick liver cells; type: functional; summary of the method: as §2
[6] = test system: Gallus gallus; assay: Compound tested in vivo for anti-coccidial activity which cleared number of chicks from parasite at 400 ppm in the diet; type: functional; summary of the method: as §3
[7] = species on record: Gallus gallus; assay: In vitro minimum inhibitory concentration for Eimeria tenella in embryonic chick liver cells; Slightly toxic; type: functional; summary of the method: as §2
[8] = test system: L cells; assay: Concentration that inhibited the growth of Mouse L cells.; type: functional; settings: L929, read-out: ED50 (the source's name); summary of the method: as §1
[9] = test system: Gallus gallus; assay: Compound tested in vivo for anti-coccidial activity which cleared number of chicks from parasite at 400 ppm in the diet; One chick out of five died and contained lesions due to parasite; type: functional
[10] = test system: Detroit 98; assay: Concentration that inhibited the growth of cultured human detroit 98 cells.; type: functional; settings: read-out: ED50 (the source's name); summary of the method: as §1
[11] = test system: Gallus gallus; assay: Compound tested in vivo for anti-coccidial activity which cleared number of chicks from parasite at 200 p.p.m. in the diet
[12] = test system: Gallus gallus; assay: Compound tested in vivo for anti-coccidial activity which cleared number of chicks from parasite at 25 p.p.m. in the diet; type: functional; summary of the method: as §3
[13] = test system: Gallus gallus; assay: Compound tested in vivo for anti-coccidial activity which cleared number of chicks from parasite at 100 ppm in the diet; One chick out of five died and contained lesions due to parasite
[14] = test system: Gallus gallus; assay: Compound tested in vivo for anti-coccidial activity which cleared number of chicks from parasite at 400 ppm in the diet; Chicks showed decreased weight gain; type: functional; summary of the method: as §3

## O=C(Nc1ncnc2c1cnn2C1O[C@H](CO)[C@@H](O)[C@H]1O)c1ccccc1 (stereo not given in full)
[1]
  EC50: > 100 µM
[2]
  MIC: 5 µg/mL (≈ 13.5 µM)
[3]
  No. of chicks: 0
[4]
  EC50: > 100 µM

## O=c1[nH]cnc2c1cnn2[C@@H]1O[C@H](CO)[C@@H](O)[C@H]1O
[5]
  MIC: 20 µg/mL (≈ 74.6 µM)
[6]
  No. of chicks: 0

## CCCCN(CC)c1ncnc2c1cnn2C1O[C@H](CO)[C@@H](O)[C@H]1O (stereo not given in full)
[5]
  MIC: 5 µg/mL (≈ 14.2 µM)
[3]
  No. of chicks: 0

## OC[C@H]1OC(n2ncc3c(N4CCOCC4)ncnc32)[C@H](O)[C@@H]1O (stereo not given in full)
[6]
  No. of chicks: 0
[7]
  MIC: 20 µg/mL (≈ 59.3 µM)

## NNc1ncnc2c1cnn2C1O[C@H](CO)[C@@H](O)[C@H]1O (stereo not given in full)
[5]
  MIC: 5 µg/mL (≈ 17.7 µM)
[8]
  EC50: 100 µM
[9]
  No. of chicks: 0
[10]
  EC50: 20 µM

## CCNc1ncnc2c1cnn2C1O[C@H](CO)[C@@H](O)[C@H]1O (stereo not given in full)
[5]
  MIC: 5 µg/mL (≈ 16.9 µM)
[6]
  No. of chicks: 1

## OC[C@H]1OC(n2ncc3c(NCc4ccccc4)ncnc32)[C@H](O)[C@@H]1O (stereo not given in full)
[5]
  MIC: 0.31 µg/mL (≈ 0.867 µM)
[3]
  No. of chicks: 0

## CN(C)c1ncnc2c1cnn2C1O[C@H](CO)[C@@H](O)[C@H]1O (stereo not given in full)
[5]
  MIC: 5 µg/mL (≈ 16.9 µM)
[11]
  No. of chicks: 2

## OC[C@H]1OC(n2ncc3c(NCc4ccco4)ncnc32)[C@H](O)[C@@H]1O (stereo not given in full)
[5]
  MIC: 0.31 µg/mL (≈ 0.893 µM)
[8]
  EC50: 3 µM
[10]
  EC50: 0.3 µM

## CCCCNc1ncnc2c1cnn2C1O[C@H](CO)[C@@H](O)[C@H]1O (stereo not given in full)
[5]
  MIC: 1.25 µg/mL (≈ 3.87 µM)
[3]
  No. of chicks: 0

## Nc1ncnc2c1ncn2[C@@H]1O[C@H](CO)[C@@H](O)[C@H]1O [ADENOSINE]
[8]
  EC50: 0.3 µM
[2]
  MIC: 20 µg/mL (≈ 74.8 µM)
[3]
  No. of chicks: 0
[10]
  EC50: 0.08 µM

## CC(C)=CCNc1ncnc2c1cnn2C1O[C@H](CO)[C@@H](O)[C@H]1O (stereo not given in full)
[5]
  MIC: 5 µg/mL (≈ 14.9 µM)
[8]
  EC50: > 100 µM
[3]
  No. of chicks: 0
[12]
  No. of chicks: 0
[10]
  EC50: 1.5 µM

## CNc1ncnc2c1cnn2C1O[C@H](CO)[C@@H](O)[C@H]1O (stereo not given in full)
[5]
  MIC: 0.31 µg/mL (≈ 1.1 µM)
[3]
  No. of chicks: 0

## OC[C@H]1OC(n2ncc3c(NC4CCCC4)ncnc32)[C@H](O)[C@@H]1O (stereo not given in full)
[5]
  MIC: 0.31 µg/mL (≈ 0.924 µM)
[3]
  No. of chicks: 5

## CCCCCCNc1ncnc2c1cnn2C1O[C@H](CO)[C@@H](O)[C@H]1O (stereo not given in full)
[5]
  MIC: 1.25 µg/mL (≈ 3.56 µM)
[3]
  No. of chicks: 0

## CCCCCCCCNc1ncnc2c1cnn2C1O[C@H](CO)[C@@H](O)[C@H]1O (stereo not given in full)
[5]
  MIC: 5 µg/mL (≈ 13.2 µM)
[13]
  No. of chicks: 0

## CCN(CC)c1ncnc2c1cnn2C1O[C@H](CO)[C@@H](O)[C@H]1O (stereo not given in full)
[5]
  MIC: 5 µg/mL (≈ 15.5 µM)
[14]
  No. of chicks: 1

## CCCCCCN(CCCCCC)c1ncnc2c1cnn2C1O[C@H](CO)[C@@H](O)[C@H]1O (stereo not given in full)
[5]
  MIC: > 20 µg/mL
[8]
  EC50: 50 µM
[3]
  No. of chicks: 1
[10]
  EC50: 50 µM

## OC[C@H]1OC(n2ncc3c(NCCc4ccccc4)ncnc32)[C@H](O)[C@@H]1O (stereo not given in full)
[5]
  MIC: 5 µg/mL (≈ 13.5 µM)
[13]
  No. of chicks: 0

From ChEMBL document CHEMBL1122126, “Pyrazolo[3,4-d]pyrimidine ribonucleosides as anticoccidials. 2. Synthesis and activity of some nucleosides of 4-(alkylamino)-1H-pyrazolo[3, 4-d]pyrimidines” (1982)
